The record followed here is ChEMBL document CHEMBL1157968, “Chemical and cytotoxic constituents from the leaves of Cinnamomum kotoense” (2006).

Holding throughout (assay type): functional
Test [1] deals with HeLa. In words: Cell cycle arrest in human HeLa cells assessed as G1 phase accumulation at 25 uM after 24 hrs by FACS. The essentials:
(§1)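 HeLa cells seeded 5 × 10^5 per dish 48 h ahead in DMEM with 10% FCS, then exposed to compound for 24 h (DMSO 0.1% final). Adherent and floating cells pooled, fixed in PBS-MeOH (1:2) at 4 °C for at least 18 h, and stained with PI (50 µg/mL) plus RNase A for 30 min at room temperature. Flow cytometry at 488 nm excitation, doublets gated out; phase percentages taken from DNA histograms.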
In general terms: Flow cytometry measures light scatter and fluorescence of single cells or particles in a stream.

The test system of test [2] is HeLa. In words: Induction of apoptosis in human HeLa cells assessed as increase in intracellular peroxide level at 100 uM after 24 hrs by FACS relative to untreated control. The essentials: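 HeLa cells at 80% confluence were refed and exposed to 100 µM for 1, 3 or 24 h. They were loaded with 10 µM DCFH-DA for 30 min in the dark, trypsinized and resuspended in PBS. DCF fluorescence was measured by flow cytometry and expressed as fold versus untreated cells. At least three experiments.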

For test [3], the system named is HeLa. In words: Induction of apoptosis in human HeLa cells assessed as increase caspase 3/7 activities at 100 uM after 9 hrs by FACS relative to control. The essentials:
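After 3–24 h exposure at 100 µM, HeLa cells were trypsinized. 1 × 10^6 cells in DMEM were mixed 1:1 with Z-DEVD-R110 substrate reagent and incubated 1 h at 37 °C, then washed. Released R110 read per cell by flow cytometry (ex 488/em 520 nm) and expressed as fold over untreated cells. At least three runs.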

In test [4] the test system is HeLa. In words: Cell cycle arrest in human HeLa cells assessed as G1 phase accumulation at 100 uM after 24 hrs by FACS. A digest of the protocol: as §1
Test [5] has as its system HeLa. In words: Cell cycle arrest in human HeLa cells assessed as subG1 phase accumulation at 100 uM after 24 hrs by FACS. The essentials:
as §1

Test [6] concerns HeLa. In words: Cell cycle arrest in human HeLa cells assessed as subG1 phase accumulation at 50 uM after 24 hrs by FACS. The essentials:
as §1

In test [7] the test system is HeLa. In words: Induction of apoptosis in human HeLa cells assessed as increase in intracellular nitric oxide level at 100 uM after 1 hr by FACS relative to untreated control. A digest of the protocol: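 HeLa cells at 80% confluence were exposed to 100 µM for 1, 3 or 24 h and then stained with 1 µM DAF-2 for 10 min in the dark. After trypsinization, DAF-2 fluorescence was measured by flow cytometry and taken as fold versus untreated cells. At least three experiments.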

Test [8] concerns HeLa. In words: Induction of apoptosis in human HeLa cells pretreated with 5 uM cyclosporin A for 1 hr at 100 uM after 24 hrs by TUNEL assay. A digest of the protocol: (§2)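 HeLa in DMEM/10% FCS, untreated or pretreated 1 h with listed inhibitor, then 100 µM agent (0.1% DMSO final) for 24 h. Pooled cells fixed in 1% paraformaldehyde (30 min, 4 °C), 70% EtOH (30 min, −20 °C); strand breaks labelled with TdT/fluorescein-BrdUTP (1 h, 37 °C), PI/RNase counterstain; flow cytometry, % apoptotic cells; ≥3 experiments.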

Test [9] concerns HeLa. In words: Induction of apoptosis in human HeLa cells assessed as increase p53 expression at 100 uM after 12 hrs by FACS. A digest of the protocol: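 Cells at 60% confluence were exposed to 100 µM for 0–24 h. Floating and adherent cells were fixed in 1% paraformaldehyde (15 min, 4 °C) and permeabilized in 70% EtOH. They were stained with FITC-anti-p53 monoclonal antibody for 1 h at 37 °C, then with PI/RNase. Flow cytometry gave the percentage of p53-positive cells.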

For test [10], the system named is HeLa. In words: Cell cycle arrest in human HeLa cells pretreated with 5 uM cyclosporin A for 1 hr assessed as S phase accumulation at 100 uM after 24 hrs by FACS. A digest of the protocol: (§3)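 HeLa cells pretreated for 1 h with the listed agent (10 mM GSH ethyl ester, 10 µM dexamethasone, 10 µM pifithrin, 100 µM Boc-Asp(OMe)-fmk or 5 µM cyclosporin A), then given 100 µM compound for 24 h. Cells fixed in PBS-MeOH, stained with PI/RNase and analysed by flow cytometry for DNA content. At least three experiments, one representative shown.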

In test [11] the test system is HeLa. In words: Induction of apoptosis in human HeLa cells assessed as number of cells with decreased mitochondrial membrane potential at 100 uM after 3 hrs by measuring rhodamine 123 fluorescence intensity. The arrangement: scale not given: the % may be the effect or the level left. A digest of the protocol:
(§4)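 Cells in DMEM/10% FCS, medium renewed at 80% confluence, then 100 µM agent (0.1% DMSO final) for 1–24 h. Stained with 5 µM rhodamine 123 for 30 min in the dark, washed, trypsinized and resuspended in PBS; flow cytometry, percentage of cells with weak rhodamine 123 staining (reduced ΔΨm); at least three experiments, representative shown.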

Test [12] has as its system HeLa. In words: Induction of apoptosis in human HeLa cells assessed as increase in intracellular glutathione-depleted cell population at 25 uM after 24 hrs by FACS. A digest of the protocol:
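HeLa cells at 80% confluence got fresh medium and were exposed for 24 h. Adherent and floating cells were pooled, adjusted to (1-2) × 10^6/mL and stained with 25 µM CMF-DA for 30 min at 37 °C. After washing, flow cytometry scored the percentage of GSH-negative cells. At least three experiments.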

For test [13], the system named is HeLa. In words: Induction of apoptosis in human HeLa cells at 100 uM after 24 hrs by TUNEL assay. A digest of the protocol:
as §2

Test [14] concerns HeLa. In words: Induction of apoptosis in human HeLa cells assessed as number of cells with decreased mitochondrial membrane potential at 100 uM after 9 hrs by measuring rhodamine 123 fluorescence intensity. Also noted: scale not given: the % may be the effect or the level left. A digest of the protocol:
as §4

Test [15] relates to HeLa. In words: Induction of apoptosis in human HeLa cells assessed as increase p53 expression at 100 uM after 6 hrs by FACS. A digest of the protocol:
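HeLa seeded at 5 × 10^5 cells/dish 48 h before, in DMEM with 10% FCS; medium renewed at 60% confluence, then 100 µM agent (0.1% DMSO final) for 0–24 h. Pooled floating and adherent cells fixed in 1% paraformaldehyde (15 min, 4 °C), permeabilized in 70% EtOH (30 min, 4 °C), then FITC-conjugated mouse anti-p53 mAb (1 h, 37 °C), PI/RNase counterstain; flow cytometry, % p53-positive cells; ≥3 experiments.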

Test [16] relates to HeLa. In words: Cell cycle arrest in human HeLa cells pretreated with 10 mM glutathione ethyl ester for 1 hr assessed as subG1 phase accumulation at 100 uM after 24 hrs by FACS. The essentials: as §3
For test [17], the system named is HeLa. In words: Cell cycle arrest in human HeLa cells assessed as S phase accumulation at 100 uM after 24 hrs by FACS. The essentials:
as §1

Turning to `CCCCCCCCCCCCC/C=C(/C(=O)OC)[C@@H](O)C(C)=O` [SECOKOTOMOLIDE A], the Activity is listed as 55.2% in test [1]; 65.2% in test [4]; 75% in test [5]; 61.2% in test [6]; 54.5% in [8]; 2.3% in test [9]. The Activity was determined as 14.4% in [10]; 2.2% in [11]; 49% in test [12]; 72.3% in test [13]; 42.4% in test [14]; 3.2% in test [15]. Also, the Activity in test [16] was found to be 11.3%; in test [17] it was 28.7%. Further, the “fold change (FC)” value in test [2] is 3.9; in test [3], 9.9; in test [7], 2.1.
